Source: ChEMBL document CHEMBL3352193, “Synthesis of novel substituted purine derivatives and identification of the cell death mechanism” (Eur J Med Chem, 2015)
Active and inactive are the calls of the source. The calls are words filed in the database; no cut-off is given here.

What was measured:
[1] = Cytotoxicity against human HCT116 cells after 72 hrs by SRB assay; format: functional, cell-based; settings: HCT-116, 72 h
In short: (§1)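 SRB screen. Cells seeded at 2000–10,000/well and treated next day for 72 h with 40, 20, 10, 5 and 2.5 µM (DMSO under 1%). TCA fixation, 0.4% SRB staining, Tris solubilization, absorbance at 515 nm. Growth inhibition calculated relative to DMSO-only wells. IC50 derived from the five-concentration inhibition percentages.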

Huh-7 [2] = assay: Cytotoxicity against human HuH7 cells at 2.5 to 40 uM after 72 hrs by SRB assay; format: functional, cell-based; in short: as §1
T47D [3] = assay: Cytotoxicity against human T47D cells at 2.5 to 40 uM after 72 hrs by SRB assay; format: functional, cell-based; in short: as §1
HCT-116 = assay: Cytotoxicity against human HCT116 cells at 2.5 to 40 uM after 72 hrs by SRB assay; format: functional, cell-based; in short: as §1
[4] = Cytotoxicity against human HuH7 cells after 72 hrs by SRB assay; format: functional, cell-based; settings: Huh-7, 72 h
In short: (§2)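 Sulforhodamine B assay. Cells seeded at 2000–10,000/well and treated the next day in triplicate with ten concentrations (DMSO vehicle, under 1% final) for 24, 48 or 72 h at 37 °C, 5% CO2. Fixed with ice-cold TCA for 1 h at 4 °C, stained with 0.4% SRB in 1% acetic acid, dye solubilized in 10 mM Tris base, A515 read. % inhibition = 100 × (1 − OD drug/OD DMSO). IC50 taken from dose–response curves.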

T47D [5] = assay: Cytotoxicity against human T47D cells after 72 hrs by SRB assay; format: functional, cell-based
HepG2 = assay: Cytotoxicity against human HepG2 cells after 72 hrs by SRB assay; format: functional, cell-based; settings: HepG2, 72 h; in short: as §2
[6] = Cytotoxicity against human Hep3B cells after 72 hrs by SRB assay; format: functional, cell-based, Hep 3B2
In short: (§3)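 Liver cancer cell panel, SRB assay after 72 h exposure to ten concentrations (DMSO vehicle under 1%). TCA-fixed, SRB-stained, absorbance at 515 nm. Percent cell death calculated against DMSO-only wells, and IC50 read from dose–response curves.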

PLC = assay: Cytotoxicity against human PLC cells after 72 hrs by SRB assay; format: functional, cell-based; in short: as §3
[7] = Cytotoxicity against human SKHEP1 cells after 72 hrs by SRB assay; format: functional, cell-based; settings: SK-HEP1, 72 h; in short: as §3
[8] = Cytotoxicity against human Mahlavu cells after 72 hrs by SRB assay; format: functional, cell-based; in short: as §2
[9] = Cytotoxicity against human FOCUS cells after 72 hrs by SRB assay; format: functional, cell-based; in short: as §2
[10] = Cytotoxicity against human SNU182 cells after 72 hrs by SRB assay; format: functional, cell-based; settings: SNU-182, 72 h; in short: as §3
[11] = Cytotoxicity against human SNU475 cells after 72 hrs by SRB assay; format: functional, cell-based, SNU-475; settings: Homo sapiens, SNU-475, 72 h; read-out: IC50; in short: as §3
Huh-7 [12] = assay: Cytotoxicity against human HuH7 cells assessed as condensed apoptotic nuclei after 72 hrs by Hoechst […] staining-based fluorescence microscopy; format: functional, cell-based
FOCUS = assay: Cytotoxicity against human FOCUS cells assessed as condensed apoptotic nuclei after 72 hrs by Hoechst […] staining-based fluorescence microscopy; format: functional, cell-based
Mahlavu [13] = assay: Induction of apoptosis in human Mahlavu cells assessed as PARP cleavage at IC50 after 72 hrs by Western blotting analysis; format: functional, cell-based
Mahlavu [14] = assay: Induction of […] in human Mahlavu cells assessed as PARP cleavage at IC50 after 72 hrs by Western blotting analysis; format: functional, cell-based
Mahlavu [15] = assay: Induction of apoptosis in human Mahlavu cells assessed as Bcl2 expression at IC50 after 72 hrs by Western blotting analysis; format: functional, cell-based
Mahlavu [16] = assay: Induction of apoptosis in human Mahlavu cells assessed as total cytochrome c level at IC50 after 72 hrs by Western blotting analysis; format: functional, cell-based
Huh-7 [17] = assay: Reduction in intrinsic cellular ATP consumption in human HuH7 cells at IC50 after 24 hrs by bioluminescence assay; format: functional, cell-based
In short: (§4)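 Cells treated for 24 h, with staurosporine as positive control and DMSO-only controls. 20 µg lysate protein in kinase buffer (40 mM Tris-HCl pH 7.6, 20 mM MgCl2, 0.1 mg/ml BSA), no exogenous ATP added. Luciferase ATP-detection reagent added, 10 min in the dark at room temperature, then luminescence read. Higher signal taken as reduced ATP consumption.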

Mahlavu [18] = assay: Reduction in intrinsic cellular ATP consumption in human Mahlavu cells at IC50 after 24 hrs by bioluminescence assay; format: functional, cell-based; in short: as §4

CCOC(=O)Cn1cnc2c(NCc3cccc(C(F)(F)F)c3)ncnc21
IC50 [1]: > 200 µM
inhibition (Huh-7 [2]): inactive
inhibition (T47D [3]): inactive

c1ccc(CN2CCC(Nc3ncnc4[nH]cnc34)CC2)cc1
inhibition (Huh-7 [2]): inactive
inhibition (HCT-116): inactive
inhibition (T47D [3]): inactive

CCOC(=O)Cn1cnc2c(N3CCN(c4ccc(C(F)(F)F)cc4)CC3)ncnc21
IC50 [4]: 53.3 µM
IC50 [1]: 72.4 µM
inhibition (T47D [3]): inactive

Nc1ncnc2c1ncn2CCNCCN1CCCC1
inhibition (Huh-7 [2]): inactive
inhibition (HCT-116): inactive
inhibition (T47D [3]): inactive

CCOC(=O)Cn1cnc2c(N3CCN(CCO)CC3)ncnc21
inhibition (Huh-7 [2]): inactive
inhibition (HCT-116): inactive
inhibition (T47D [3]): inactive

FC(F)(F)c1ccc(N2CCN(c3ncnc4[nH]cnc34)CC2)cc1
IC50 [4]: 3.2 µM
IC50 [1]: 5.1 µM
IC50 (T47D [5]): 39.4 µM
IC50 (HepG2): 3.7 µM
IC50 [6]: 6.7 µM
IC50 (PLC): 10.5 µM
IC50 [7]: 4.9 µM
IC50 [8]: 2.3 µM
IC50 [9]: 2.9 µM
IC50 [10]: 55.4 µM
IC50 [11]: 9.6 µM
Activity (Huh-7 [12]): Active
Activity (FOCUS): Active
Activity (Mahlavu [13]): inactive
Activity (Mahlavu [14]): inactive
Activity (Mahlavu [15]): inactive
Activity (Mahlavu [16]): inactive
Activity (Huh-7 [17]): Active
Activity (Mahlavu [18]): Active

Cc1ccc(S(=O)(=O)n2cnc3c(N4CCN(c5ccc(C(F)(F)F)cc5)CC4)ncnc32)cc1
IC50 [4]: 1.4 µM
IC50 [1]: 4.5 µM
IC50 (T47D [5]): 42.7 µM
IC50 (HepG2): 1.2 µM
IC50 [6]: 2.9 µM
IC50 (PLC): 3.7 µM
IC50 [7]: 1.7 µM
IC50 [8]: 1 µM
IC50 [9]: 1 µM
IC50 [10]: 8.4 µM
IC50 [11]: 5.4 µM
Activity (Huh-7 [12]): Active
Activity (FOCUS): Active
Activity (Mahlavu [13]): inactive
Activity (Mahlavu [14]): inactive
Activity (Mahlavu [15]): inactive
Activity (Mahlavu [16]): inactive
Activity (Huh-7 [17]): Active
Activity (Mahlavu [18]): Active

Nc1ncnc2c1ncn2CCNCCN1CCOCC1
inhibition (Huh-7 [2]): inactive
inhibition (HCT-116): inactive
inhibition (T47D [3]): inactive

CCNCCNCCn1cnc2c(N)ncnc21
inhibition (Huh-7 [2]): inactive
inhibition (HCT-116): inactive
inhibition (T47D [3]): inactive

Cc1ccc(S(=O)(=O)n2cnc3c(N4CCC(C)CC4)ncnc32)cc1
IC50 [4]: 17.8 µM
IC50 [1]: 14.6 µM
IC50 (T47D [5]): 22.5 µM

O=CN1CCN(c2ncnc3[nH]cnc23)CC1
inhibition (Huh-7 [2]): inactive
inhibition (HCT-116): inactive
inhibition (T47D [3]): inactive

Cc1ccc(S(=O)(=O)n2cnc3c(NCc4ccc(F)cc4F)ncnc32)cc1
IC50 (T47D [5]): 116 µM
inhibition (Huh-7 [2]): inactive
inhibition (HCT-116): inactive

O=c1[nH]cc(F)c(=O)[nH]1 [FLUOROURACIL]
IC50 [1]: 6 µM
IC50 (T47D [5]): 7.9 µM

Cc1ccc(S(=O)(=O)n2cnc3c(Cl)ncnc32)cc1
IC50 [4]: 20.8 µM
IC50 [1]: 22.8 µM
IC50 (T47D [5]): 13.9 µM

Nc1ncnc2c1ncn2CCN1CCN(CCO)CC1
inhibition (Huh-7 [2]): inactive
inhibition (HCT-116): inactive
inhibition (T47D [3]): inactive

Clc1ccc(CNc2ncnc3[nH]cnc23)c(Cl)c1
IC50 (T47D [5]): 147 µM
inhibition (Huh-7 [2]): inactive
inhibition (HCT-116): inactive

Nc1ncnc2c1ncn2CCNCCNc1ccccc1
inhibition (Huh-7 [2]): inactive
inhibition (HCT-116): inactive
inhibition (T47D [3]): inactive

CN(C)CCNCCn1cnc2c(N)ncnc21
inhibition (Huh-7 [2]): inactive
inhibition (HCT-116): inactive
inhibition (T47D [3]): inactive

Cc1ccc(S(=O)(=O)n2cnc3c(NCCC4C=CCCC4)ncnc32)cc1 (stereo not drawn)
IC50 [4]: 9.4 µM
IC50 [1]: 8.7 µM
IC50 (T47D [5]): 34.5 µM

CC1CCN(c2ncnc3[nH]cnc23)CC1
inhibition (Huh-7 [2]): inactive
inhibition (HCT-116): inactive
inhibition (T47D [3]): inactive

Nc1nc(Cl)nc2c1ncn2[C@H]1C[C@H](O)[C@@H](CO)O1 [CLADRIBINE]
IC50 [4]: 1.8 µM
IC50 [1]: 0.3 µM
IC50 (T47D [5]): 0.7 µM

OCCNc1ncnc2[nH]cnc12
inhibition (Huh-7 [2]): inactive
inhibition (HCT-116): inactive
inhibition (T47D [3]): inactive

CN1CCN(NCCn2cnc3c(N)ncnc32)CC1
inhibition (Huh-7 [2]): inactive
inhibition (HCT-116): inactive
inhibition (T47D [3]): inactive

c1ccc(NCCNc2ncnc3[nH]cnc23)cc1
IC50 [1]: 132 µM
inhibition (Huh-7 [2]): inactive
inhibition (T47D [3]): inactive

CC(C)NCCNCCn1cnc2c(N)ncnc21
inhibition (Huh-7 [2]): inactive
inhibition (HCT-116): inactive
inhibition (T47D [3]): inactive

C1=CC(CCNc2ncnc3[nH]cnc23)CCC1 (stereo not drawn)
IC50 [4]: 14.2 µM
IC50 [1]: 12.9 µM
IC50 (T47D [5]): 40.3 µM

OC[C@H]1O[C@@H](n2cnc3c2N=CNC[C@H]3O)C[C@@H]1O
inhibition (Huh-7 [2]): inactive
inhibition (HCT-116): inactive
inhibition (T47D [3]): inactive

Fc1ccc(CNc2ncnc3[nH]cnc23)c(F)c1
inhibition (Huh-7 [2]): inactive
inhibition (HCT-116): inactive
inhibition (T47D [3]): inactive

CC1CCN(c2ncnc3c2ncn3C2CCCC2)CC1
IC50 [4]: 17.4 µM
IC50 [1]: 16.6 µM
IC50 (T47D [5]): 21 µM

c1nc(NC2CC2)c2nc[nH]c2n1
inhibition (Huh-7 [2]): inactive
inhibition (HCT-116): inactive
inhibition (T47D [3]): inactive

Cc1ccc(S(=O)(=O)n2cnc3c(NC4CC4)ncnc32)cc1
inhibition (Huh-7 [2]): inactive
inhibition (HCT-116): inactive
inhibition (T47D [3]): inactive

Nc1ncnc2c1ncn2CCN1CCN(CCN2CCOCC2)CC1
inhibition (Huh-7 [2]): inactive
inhibition (HCT-116): inactive
inhibition (T47D [3]): inactive

CCOC(=O)Cn1cnc2c(NCc3ccc(Cl)cc3Cl)ncnc21
IC50 (T47D [5]): 99.9 µM
inhibition (Huh-7 [2]): inactive
inhibition (HCT-116): inactive

OCCN1CCN(c2[nH]cnc3ncnc2-3)CC1
inhibition (Huh-7 [2]): inactive
inhibition (HCT-116): inactive
inhibition (T47D [3]): inactive

FC(F)(F)c1cccc(CNc2ncnc3[nH]cnc23)c1
IC50 [4]: 68.3 µM
IC50 [1]: 102 µM
inhibition (T47D [3]): inactive

COc1ccc(CNc2ncnc3c2ncn3S(=O)(=O)c2ccc(C)cc2)cc1
inhibition (Huh-7 [2]): inactive
inhibition (HCT-116): inactive
inhibition (T47D [3]): inactive

Nc1nc(F)nc2c1ncn2[C@@H]1O[C@H](CO)[C@@H](O)[C@@H]1O [FLUDARABINE]
IC50 [4]: 60.1 µM
IC50 [1]: 6.6 µM
IC50 (T47D [5]): 46.2 µM

Cc1ccc(S(=O)(=O)n2cnc3c(NCc4ccc(Cl)cc4Cl)ncnc32)cc1
IC50 [4]: 26.9 µM
IC50 [1]: 28.1 µM
IC50 (T47D [5]): 47.6 µM

COc1ccc(CNc2ncnc3[nH]cnc23)cc1
IC50 [1]: 86.6 µM
inhibition (Huh-7 [2]): inactive
inhibition (T47D [3]): inactive
